Assay results published in ChEMBL document CHEMBL2346629, “Discovery and characterization of novel allosteric FAK inhibitors” (Eur J Med Chem, 2013).

Columns and labels:
[1] = tested on: Platelet-derived growth factor receptor alpha (Homo sapiens), P16234 [T674I]; assay: Inhibition of PDGFRa T674I mutant (unknown origin) using [gamma-33P]ATP assessed as residual activity at 3 uM
[2] = biological target: Serine/threonine-protein kinase 26 (Homo sapiens) (UniProt Q9P289); assay: Inhibition of MST4 (unknown origin) using [gamma-33P]ATP assessed as residual activity at 3 uM
Serine/threonine-protein kinase 26 (Homo sapiens), sequence (Q9P289 whole entry, looked up): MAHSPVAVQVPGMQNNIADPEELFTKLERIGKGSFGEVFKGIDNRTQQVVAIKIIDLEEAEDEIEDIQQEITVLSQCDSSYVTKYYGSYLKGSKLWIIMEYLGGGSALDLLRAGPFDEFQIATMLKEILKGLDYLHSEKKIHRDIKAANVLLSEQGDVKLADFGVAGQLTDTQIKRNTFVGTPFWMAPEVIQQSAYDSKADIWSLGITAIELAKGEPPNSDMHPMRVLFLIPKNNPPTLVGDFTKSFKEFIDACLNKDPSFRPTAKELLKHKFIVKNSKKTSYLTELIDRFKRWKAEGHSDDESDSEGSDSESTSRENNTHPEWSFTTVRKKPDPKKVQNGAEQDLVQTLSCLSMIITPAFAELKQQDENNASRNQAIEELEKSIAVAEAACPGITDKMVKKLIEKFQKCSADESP

[3] = biological target: Myosin light chain kinase, smooth muscle (Homo sapiens, UniProt Q15746); assay: Inhibition of MLCK (unknown origin) using [gamma-33P]ATP assessed as residual activity at 3 uM
How it was run: (§1)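 Contract radiometric panel screen of 288 kinases (261 wild-type, 27 mutant). Inhibition was read by [gamma-33P]ATP radioactivity incorporation.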

[4] = biological target: Serine/threonine-protein kinase MARK1 (Homo sapiens) (UniProt Q9P0L2); assay: Inhibition of MARK1 (unknown origin) using [gamma-33P]ATP assessed as residual activity at 3 uM; how it was run: as §1
[5] = biological target: Dual specificity protein kinase CLK2 (Homo sapiens) (UniProt P49760); assay: Inhibition of CLK2 (unknown origin) using [gamma-33P]ATP assessed as residual activity at 3 uM
How it was run: (§2)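 Reaction Biology HotSpot radiometric profiling panel of 288 kinases (261 wild-type, 27 mutant). Kinase activity was read out by incorporation of [γ-33P]ATP.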

[6] = biological target: Cyclin-dependent kinase 2/cyclin E1 (Homo sapiens) (UniProt P24864+P24941); assay: Inhibition of CDK2/cyclinE (unknown origin) using [gamma-33P]ATP assessed as residual activity at 3 uM; type: protein-complex assay
How it was run: (§3)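 Radiometric profiling across 288 kinases (261 wild-type, 27 mutant), run as an outsourced service. Inhibition read out as [gamma-33P]ATP incorporation into substrate.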

[7] = biological target: Cyclin-dependent kinase 2/cyclin A (Homo sapiens) (UniProt P24941+P20248+P78396); assay: Inhibition of CDK2/cyclinA (unknown origin) using [gamma-33P]ATP assessed as residual activity at 3 uM; type: protein-complex assay; how it was run: as §3
Cyclin-dependent kinase 2/cyclin A (Homo sapiens), sequence (P20248 whole entry, looked up, other chains not shown): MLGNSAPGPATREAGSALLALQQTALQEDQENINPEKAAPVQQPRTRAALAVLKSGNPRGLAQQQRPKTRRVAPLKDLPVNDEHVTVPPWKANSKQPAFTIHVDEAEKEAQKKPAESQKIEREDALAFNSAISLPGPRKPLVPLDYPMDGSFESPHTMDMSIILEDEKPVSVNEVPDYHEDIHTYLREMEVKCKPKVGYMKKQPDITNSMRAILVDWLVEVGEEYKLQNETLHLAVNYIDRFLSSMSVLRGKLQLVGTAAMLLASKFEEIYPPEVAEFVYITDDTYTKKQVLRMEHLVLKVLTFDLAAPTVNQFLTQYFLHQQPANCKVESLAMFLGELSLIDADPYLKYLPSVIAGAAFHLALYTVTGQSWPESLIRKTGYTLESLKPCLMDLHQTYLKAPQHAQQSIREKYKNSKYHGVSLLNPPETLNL
Cyclin-dependent kinase 2/cyclin A (Homo sapiens), sequence (P78396 whole entry, looked up, other chains not shown): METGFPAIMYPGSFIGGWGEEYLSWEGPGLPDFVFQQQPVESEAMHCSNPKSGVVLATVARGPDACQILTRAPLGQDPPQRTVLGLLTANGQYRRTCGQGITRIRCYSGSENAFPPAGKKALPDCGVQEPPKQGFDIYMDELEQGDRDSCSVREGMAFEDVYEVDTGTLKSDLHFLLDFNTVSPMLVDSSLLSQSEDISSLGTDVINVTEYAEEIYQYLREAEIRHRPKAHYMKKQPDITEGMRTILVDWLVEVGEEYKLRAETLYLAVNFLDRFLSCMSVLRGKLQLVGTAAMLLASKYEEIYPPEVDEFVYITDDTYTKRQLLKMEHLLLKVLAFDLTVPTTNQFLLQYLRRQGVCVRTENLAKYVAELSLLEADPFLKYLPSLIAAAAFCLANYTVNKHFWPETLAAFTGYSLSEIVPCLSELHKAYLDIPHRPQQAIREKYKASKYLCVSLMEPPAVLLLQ

[8] = biological target: Calcium/calmodulin-dependent protein kinase type II subunit gamma (Homo sapiens) (UniProt Q13555); assay: Inhibition of CAMK2g (unknown origin) using [gamma-33P]ATP assessed as residual activity at 3 uM; how it was run: as §3
Calcium/calmodulin-dependent protein kinase type II subunit gamma (Homo sapiens), sequence (Q13555 whole entry): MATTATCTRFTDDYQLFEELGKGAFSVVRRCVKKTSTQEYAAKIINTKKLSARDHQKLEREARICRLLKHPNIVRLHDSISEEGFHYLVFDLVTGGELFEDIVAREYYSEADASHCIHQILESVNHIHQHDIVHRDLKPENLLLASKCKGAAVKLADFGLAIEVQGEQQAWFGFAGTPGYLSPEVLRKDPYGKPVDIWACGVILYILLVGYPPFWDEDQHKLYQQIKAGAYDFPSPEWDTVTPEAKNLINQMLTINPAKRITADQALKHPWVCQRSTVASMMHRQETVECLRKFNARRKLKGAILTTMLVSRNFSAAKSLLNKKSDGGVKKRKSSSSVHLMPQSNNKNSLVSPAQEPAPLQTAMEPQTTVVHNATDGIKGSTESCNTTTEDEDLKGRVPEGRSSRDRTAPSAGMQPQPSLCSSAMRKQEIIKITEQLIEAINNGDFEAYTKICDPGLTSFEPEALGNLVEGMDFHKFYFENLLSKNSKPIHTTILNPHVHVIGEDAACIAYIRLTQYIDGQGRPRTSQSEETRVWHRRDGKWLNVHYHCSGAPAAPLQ

[9] = biological target: Serine/threonine-protein kinase BRSK1 (Homo sapiens) (UniProt Q8TDC3); assay: Inhibition of BRSK1 (unknown origin) using [gamma-33P]ATP assessed as residual activity at 3 uM; how it was run: as §3
Serine/threonine-protein kinase BRSK1 (Homo sapiens), sequence (Q8TDC3 whole entry): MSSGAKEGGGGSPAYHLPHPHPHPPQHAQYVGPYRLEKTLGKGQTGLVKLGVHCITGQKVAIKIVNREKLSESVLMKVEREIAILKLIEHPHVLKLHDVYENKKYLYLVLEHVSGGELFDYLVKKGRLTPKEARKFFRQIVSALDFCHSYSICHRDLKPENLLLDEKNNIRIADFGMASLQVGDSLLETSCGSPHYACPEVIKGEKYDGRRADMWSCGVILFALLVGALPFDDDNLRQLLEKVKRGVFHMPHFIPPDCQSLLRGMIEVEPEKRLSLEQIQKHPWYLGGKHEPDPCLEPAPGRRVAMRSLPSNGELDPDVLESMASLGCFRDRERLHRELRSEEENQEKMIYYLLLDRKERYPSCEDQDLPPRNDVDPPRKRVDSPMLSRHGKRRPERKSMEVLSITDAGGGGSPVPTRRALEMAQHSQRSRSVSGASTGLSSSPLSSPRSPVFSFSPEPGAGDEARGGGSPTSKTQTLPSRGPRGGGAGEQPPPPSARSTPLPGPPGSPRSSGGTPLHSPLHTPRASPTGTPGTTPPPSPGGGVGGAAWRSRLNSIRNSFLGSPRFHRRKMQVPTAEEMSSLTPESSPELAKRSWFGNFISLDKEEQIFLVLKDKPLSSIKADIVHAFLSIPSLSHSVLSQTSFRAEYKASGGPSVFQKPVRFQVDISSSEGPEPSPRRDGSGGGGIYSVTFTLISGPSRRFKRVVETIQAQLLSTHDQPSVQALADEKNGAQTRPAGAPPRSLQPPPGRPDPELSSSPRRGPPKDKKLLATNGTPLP

[10] = tested on: Epidermal growth factor receptor (Homo sapiens), P00533 [T790M]; assay: Inhibition of EGFR T790M mutant (unknown origin) using [gamma-33P]ATP assessed as residual activity at 3 uM; type: protein assay; how it was run: as §2
[11] = tested on: Epidermal growth factor receptor (Homo sapiens), P00533 [L861Q]; assay: Inhibition of EGFR L861Q mutant(unknown origin) using [gamma-33P]ATP assessed as residual activity at 3 uM; type: protein assay; how it was run: as §2
[12] = biological target: MAP kinase-activated protein kinase 2 (Homo sapiens) (UniProt P49137); assay: Inhibition of MAPKAPK2 (unknown origin) using [gamma-33P]ATP assessed as residual activity at 3 uM
How it was run: (§4)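 Radiometric kinase profiling service covering 288 kinases (261 wild-type, 27 mutant). Inhibition was read as incorporation from [γ-³³P]ATP.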

[13] = biological target: Mitogen-activated protein kinase 8 (Homo sapiens) (UniProt P45983); assay: Inhibition of JNK1a1 (unknown origin) using [gamma-33P]ATP assessed as residual activity at 3 uM; how it was run: as §4
[14] = biological target: Aurora kinase C (Homo sapiens) (UniProt Q9UQB9); assay: Inhibition of Aurora C (unknown origin) using [gamma-33P]ATP assessed as residual activity at 3 uM; how it was run: as §3
Aurora kinase C (Homo sapiens), sequence (Q9UQB9 whole entry): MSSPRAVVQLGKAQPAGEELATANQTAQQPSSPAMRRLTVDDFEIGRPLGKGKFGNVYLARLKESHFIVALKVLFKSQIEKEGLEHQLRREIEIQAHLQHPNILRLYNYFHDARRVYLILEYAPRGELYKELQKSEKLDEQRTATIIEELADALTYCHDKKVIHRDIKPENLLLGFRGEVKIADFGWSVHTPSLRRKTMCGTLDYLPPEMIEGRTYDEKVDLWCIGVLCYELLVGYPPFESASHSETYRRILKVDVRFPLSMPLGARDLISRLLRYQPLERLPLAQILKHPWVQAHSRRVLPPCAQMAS

[15] = biological target: Aurora kinase B (Homo sapiens) (UniProt Q96GD4); assay: Inhibition of Aurora B (unknown origin) using [gamma-33P]ATP assessed as residual activity at 3 uM; how it was run: as §3
[16] = biological target: Interleukin-1 receptor-associated kinase 1 (Homo sapiens) (UniProt P51617); assay: Inhibition of IRAK1 (unknown origin) using [gamma-33P]ATP assessed as residual activity at 3 uM; how it was run: as §4
Interleukin-1 receptor-associated kinase 1 (Homo sapiens), sequence (P51617 whole entry, looked up): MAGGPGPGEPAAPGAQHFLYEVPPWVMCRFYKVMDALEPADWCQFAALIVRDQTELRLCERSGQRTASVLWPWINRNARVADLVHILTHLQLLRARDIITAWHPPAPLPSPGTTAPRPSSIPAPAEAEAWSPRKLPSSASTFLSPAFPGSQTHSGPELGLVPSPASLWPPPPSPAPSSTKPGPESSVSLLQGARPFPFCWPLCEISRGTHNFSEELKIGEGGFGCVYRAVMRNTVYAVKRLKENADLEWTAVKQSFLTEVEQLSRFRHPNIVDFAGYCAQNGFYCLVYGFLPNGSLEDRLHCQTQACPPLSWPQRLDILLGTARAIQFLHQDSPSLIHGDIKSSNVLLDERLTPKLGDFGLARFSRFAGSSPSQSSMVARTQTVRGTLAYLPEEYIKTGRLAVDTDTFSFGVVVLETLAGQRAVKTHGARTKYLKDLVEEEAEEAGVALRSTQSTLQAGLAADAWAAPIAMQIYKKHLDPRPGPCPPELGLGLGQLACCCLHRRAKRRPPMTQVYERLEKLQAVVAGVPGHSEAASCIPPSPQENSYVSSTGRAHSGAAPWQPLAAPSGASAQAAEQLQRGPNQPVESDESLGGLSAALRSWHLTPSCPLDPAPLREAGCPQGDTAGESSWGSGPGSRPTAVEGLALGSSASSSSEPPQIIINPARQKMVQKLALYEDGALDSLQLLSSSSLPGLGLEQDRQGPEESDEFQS

[17] = biological target: High affinity nerve growth factor receptor (Homo sapiens) (UniProt P04629); assay: Inhibition of TRKA (unknown origin) using [gamma-33P]ATP assessed as residual activity at 3 uM
[18] = biological target: Serine/threonine-protein kinase TAO3 (Homo sapiens) (UniProt Q9H2K8); assay: Inhibition of TAOK3 (unknown origin) using [gamma-33P]ATP assessed as residual activity at 3 uM
[19] = biological target: Glycogen synthase kinase-3 beta (Homo sapiens) (UniProt P49841); assay: Inhibition of GSK3B (unknown origin) using [gamma-33P]ATP assessed as residual activity at 3 uM; how it was run: as §4
Glycogen synthase kinase-3 beta (Homo sapiens), sequence (P49841 whole entry, looked up): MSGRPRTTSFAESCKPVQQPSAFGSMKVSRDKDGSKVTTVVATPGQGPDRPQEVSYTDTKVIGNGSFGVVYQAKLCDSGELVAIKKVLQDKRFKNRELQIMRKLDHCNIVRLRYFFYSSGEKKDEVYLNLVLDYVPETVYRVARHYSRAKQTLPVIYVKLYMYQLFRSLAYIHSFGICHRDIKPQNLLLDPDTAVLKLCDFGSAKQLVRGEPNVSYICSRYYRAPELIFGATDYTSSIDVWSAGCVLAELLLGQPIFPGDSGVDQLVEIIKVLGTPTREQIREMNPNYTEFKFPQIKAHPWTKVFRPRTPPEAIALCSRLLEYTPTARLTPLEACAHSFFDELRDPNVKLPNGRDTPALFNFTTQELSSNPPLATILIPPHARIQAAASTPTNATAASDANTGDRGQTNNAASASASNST

[20] = biological target: G protein-coupled receptor kinase 6 (Homo sapiens) (UniProt P43250); assay: Inhibition of GRK6 (unknown origin) using [gamma-33P]ATP assessed as residual activity at 3 uM; how it was run: as §4
[21] = biological target: Tyrosine-protein kinase Fes/Fps (Homo sapiens) (UniProt P07332); assay: Inhibition of Fes (unknown origin) using [gamma-33P]ATP assessed as residual activity at 3 uM; how it was run: as §4
[22] = biological target: Ephrin type-A receptor 8 (Homo sapiens) (UniProt P29322); assay: Inhibition of EPHA8 (unknown origin) using [gamma-33P]ATP assessed as residual activity at 3 uM; how it was run: as §2
[23] = biological target: Serine/threonine-protein kinase N2 (Homo sapiens) (UniProt Q16513); assay: Inhibition of PKN2 (unknown origin) using [gamma-33P]ATP assessed as residual activity at 3 uM
[24] = biological target: Serine/threonine-protein kinase D2 (Homo sapiens) (UniProt Q9BZL6); assay: Inhibition of PKD2 (unknown origin) using [gamma-33P]ATP assessed as residual activity at 3 uM
[25] = biological target: cGMP-dependent protein kinase 1 (Homo sapiens) (UniProt Q13976); assay: Inhibition of PKG1a (unknown origin) using [gamma-33P]ATP assessed as residual activity at 3 uM
[26] = biological target: Serine/threonine-protein kinase DCLK2 (Homo sapiens) (UniProt Q8N568); assay: Inhibition of DCAMKL2 (unknown origin) using [gamma-33P]ATP assessed as residual activity at 3 uM; how it was run: as §2
Serine/threonine-protein kinase DCLK2 (Homo sapiens), sequence (Q8N568 whole entry): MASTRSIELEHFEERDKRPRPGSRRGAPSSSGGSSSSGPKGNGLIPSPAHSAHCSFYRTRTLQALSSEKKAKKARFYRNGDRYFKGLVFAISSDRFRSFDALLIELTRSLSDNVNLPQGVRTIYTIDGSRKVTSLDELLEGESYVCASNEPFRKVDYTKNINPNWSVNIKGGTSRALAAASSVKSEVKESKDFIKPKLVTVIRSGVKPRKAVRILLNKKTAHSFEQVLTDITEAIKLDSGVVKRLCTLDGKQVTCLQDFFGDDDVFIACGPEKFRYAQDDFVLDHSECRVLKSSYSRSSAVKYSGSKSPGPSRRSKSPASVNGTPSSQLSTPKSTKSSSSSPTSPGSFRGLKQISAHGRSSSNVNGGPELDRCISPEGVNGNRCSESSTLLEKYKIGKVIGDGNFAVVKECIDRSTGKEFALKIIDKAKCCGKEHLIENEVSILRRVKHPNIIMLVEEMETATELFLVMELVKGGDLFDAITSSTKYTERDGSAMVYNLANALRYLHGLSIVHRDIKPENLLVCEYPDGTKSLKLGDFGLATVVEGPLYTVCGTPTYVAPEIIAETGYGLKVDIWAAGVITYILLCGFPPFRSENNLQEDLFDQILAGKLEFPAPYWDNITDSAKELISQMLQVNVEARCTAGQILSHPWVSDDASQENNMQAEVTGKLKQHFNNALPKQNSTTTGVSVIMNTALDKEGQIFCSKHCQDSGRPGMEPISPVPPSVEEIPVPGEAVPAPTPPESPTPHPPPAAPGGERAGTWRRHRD

[27] = biological target: Death-associated protein kinase 1 (Homo sapiens) (UniProt P53355); assay: Inhibition of DAPK1 (unknown origin) using [gamma-33P]ATP assessed as residual activity at 3 uM; how it was run: as §2
[28] = biological target: Megakaryocyte-associated tyrosine-protein kinase (Homo sapiens) (UniProt P42679); assay: Inhibition of CTK (unknown origin) using [gamma-33P]ATP assessed as residual activity at 3 uM; how it was run: as §2
[29] = biological target: Serine/threonine-protein kinase pim-2 (Homo sapiens) (UniProt Q9P1W9); assay: Inhibition of PIM2 (unknown origin) using [gamma-33P]ATP assessed as residual activity at 3 uM
[30] = biological target: Platelet-derived growth factor receptor beta (Homo sapiens) (UniProt P09619); assay: Inhibition of PDGFRb (unknown origin) using [gamma-33P]ATP assessed as residual activity at 3 uM
[31] = biological target: Platelet-derived growth factor receptor alpha (Homo sapiens) (UniProt P16234); assay: Inhibition of PDGFRa (unknown origin) using [gamma-33P]ATP assessed as residual activity at 3 uM

Activity [1]: 91% | Activity [2]: 98% | Activity [3]: 45% | Activity [4]: 94% | Activity [5]: 68% | Activity [6]: 91% | Activity [7]: 96% | Activity [8]: 94% | Activity [9]: 93% | Activity [10]: 109% | Activity [11]: 106% | Activity [12]: 97% | Activity [13]: 101% | Activity [14]: 87% | Activity [15]: 86% | Activity [16]: 102% | Activity [17]: 88% | Activity [18]: 103% | Activity [19]: 103% | Activity [20]: 97% | Activity [21]: 78% | Activity [22]: 95% | Activity [23]: 91% | Activity [24]: 98% | Activity [25]: 95% | Activity [26]: 101% | Activity [28]: 96% | Activity [29]: 101% | Activity [30]: 81% | Activity [31]: 87%
Compound: CCc1ccc(-c2ccc3c(c2)-c2[nH]ncc2S(=O)(=O)N3C)cc1
Activity [27]: 94%
